# Published values collected from several papers.
# Compare with care: the assays were run in different laboratories.
# Target: Death-associated protein kinase 1 (DAPK1, Homo sapiens, UniProt P53355)
Compound,observed,method,tested at,remaining binding
c1cncc(-c2cccc(Nc3nccc(NC4CCCCC4)n3)c2)c1,binding,competition with immobilised ligand,10 µM,90%
Cc1cnc(Nc2ccc(C(=O)N3CCC(N4CCCC4)CC3)cc2)nc1-c1cc2ccccc2s1,binding,competition with immobilised ligand,1 µM,16%
O=C1CCc2cc(Nc3cc(OC4CCOCC4)c([N+](=O)[O-])cc3Cl)ccc2N1,cell-free assay,competition with immobilised ligand,1 µM,90%
c1cnn2ncc(-c3ccnc(N4CCC45COC5)n3)c2c1,binding,,1 µM,79%
CC(=O)N1CCC(c2ccc(C(=O)NC3=NCCN3)cc2C(F)(F)F)CC1,cell-free assay,competition with immobilised ligand,1 µM,100%
N[C@@H]1CCN(c2nccc(-c3cnn4ncccc34)n2)C1,binding,,1 µM,97%
O=C(NCC1CCOCC1)c1n[nH]cc1NC(=O)c1c(F)cccc1F,binding,competition with immobilised ligand,1 µM,96%
CCN1CCN(Cc2ccc(C(=O)Nc3ccc(C)c(Oc4ccc5c(c4)CC(=O)N5)c3)cc2C(F)(F)F)CC1,binding,competition with immobilised ligand,1 µM,100%
C=CC(=O)N1CCC(C(=O)NCC(=O)N2CCN(c3nc(-c4cnc(N)nc4C(F)F)nc(N4CCOCC4)n3)CC2)CC1,binding,competition with immobilised ligand,1 µM,96%
FC(F)(F)c1ccc2c(c1)nc(-c1cccnc1)n2C1CC1,cell-free assay,competition with immobilised ligand,1 µM,100%
CNC(=O)[C@@H]1CC[C@@H](n2c(-c3ccc4cnccc4c3)nc3ccc(C(=O)NCc4cccc(C(N)=O)c4)cc32)C1,binding,competition with immobilised ligand,1 µM,100%
O=C(c1ccc(Nc2ncc(Cl)c(-c3ccc(Cl)s3)n2)cc1)N1CCC(N2CCCC2)CC1,binding,competition with immobilised ligand,1 µM,17%
CN(c1nccc(-c2cnn3ncccc23)n1)C1CC1,binding,,1 µM,100%
CS(=O)(=O)c1cc(C2(NC(=O)c3cncc4c3cnn4-c3ccc(F)cc3)CC2)ccn1,cell-free assay,competition with immobilised ligand,1 µM,83%
FC(F)(F)Oc1cccc(-c2cnc3ccc(-c4ccncc4)nn23)c1,cell-free assay,competition with immobilised ligand,5 µM,89%
C[C@@H]1CCN(c2nccc(-c3cnn4ncccc34)n2)C1,binding,,1 µM,79%
CNCc1ccccc1-c1csc([C@H](C)Nc2nc(C)nc3cc(OC)c(OC)cc23)c1,cell-free assay,competition with immobilised ligand,1 µM,100%
O=C(c1ccc(Nc2nccc(-c3cc4ccccc4s3)n2)cc1)N1CCC(N2CCCC2)CC1,binding,competition with immobilised ligand,1 µM,13%
Nc1c(C(=O)NCc2ccc(C(=O)NCCCC3CCCCC3)cc2)cnn1-c1ccccc1,cell-free assay,competition with immobilised ligand,0.1 µM,92%
CN(C)c1nccc(-c2cnc3ncccn23)n1,binding,,1 µM,92%
